Laboratory results: ChEMBL document CHEMBL1124212, “Synthesis of novel 3-substituted beta-carbolines as benzodiazepine receptor ligands: probing the benzodiazepine receptor pharmacophore” (J Med Chem, 1988)

Tests used:
[1] = target: GABA-A receptor; anion channel; experiment: In vitro inhibition of binding to the benzodiazepine receptor in rat cerebral cortical membrane using [3H]diazepam as radioligand; format: cell membranes
Outline: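 Rat cerebral cortex homogenized in 50 mM Tris-HCl, pH 7.4, spun at 20000g for 20 min at 4 °C, and washed three times. Nonspecific binding was measured with 10 μM flunitrazepam (final). IC50 was estimated from Hill plots.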

Mus musculus [2] = experiment: Proconvulsant effect on mice 15 min after ip administration of a 10 mg/kg dose; format: functional; conditions: route intraperitoneal
Outline: (§1)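 Adult male mice (~25 g) given test drug or vehicle (0.1 mL of 20% diluted Emulphor in saline) ip at the stated dose, then challenged 15 or 120 min later with pentylenetetrazole 40 mg/kg ip (in water). Animals watched 15 min after PTZ for clonic-tonic convulsions; % convulsing recorded; at least 10 animals per dose.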

Mus musculus [3] = experiment: Proconvulsant effect on mice 120 min after ip administration of a 25 mg/kg dose; format: functional; conditions: route intraperitoneal; outline: as §1
Mus musculus [4] = experiment: Proconvulsant effect on mice 15 min after ip administration of a 25 mg/kg dose; format: functional; conditions: route intraperitoneal; outline: as §1
Mus musculus [5] = experiment: Proconvulsant effect on mice 15 min after ip administration of a 5 mg/kg dose; format: functional; conditions: route intraperitoneal
Outline: (§2)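 Adult male mice (~25 g) were given drug ip in vehicle (20% diluted Emulphor in saline). They were challenged with pentylenetetrazole (40 mg/kg ip, in water) 15 or 120 min later. Animals were watched for 15 min for clonic-tonic convulsions, scored as % of animals convulsing, with at least 10 animals per dose.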

Mus musculus [6] = experiment: Proconvulsant effect on mice 120 min after ip administration of a 10 mg/kg dose; format: functional; conditions: route intraperitoneal; outline: as §2
Mus musculus [7] = experiment: Proconvulsant effect on mice 15 min after ip administration of a 20 mg/kg dose; format: functional; conditions: route intraperitoneal; outline: as §2
Mus musculus [8] = experiment: Proconvulsant effect on mice 15 min after ip administration of a 2.5 mg/kg dose; format: functional; conditions: route intraperitoneal; outline: as §2
Mus musculus [9] = experiment: Proconvulsant effect on mice 15 min after ip administration of at 1.25 mg/kg dose; format: functional; conditions: route intraperitoneal; outline: as §2
Rattus norvegicus = organism: Rattus norvegicus; experiment: In vitro inhibition of [3H]diazepam binding to GABA-A benzodiazepine receptor of rat cerebral cortical membrane
Outline: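 Rat cerebral cortex homogenized in 50 mM Tris-HCl, pH 7.4, spun at 20000g for 20 min at 4 °C, and washed three times. […] Nonspecific binding was measured with 10 μM flunitrazepam (final). IC50 was estimated from Hill plots.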

SMILES	IC50 [1]	further results
CCCOc1cc2c(cn1)[nH]c1ccccc12	11 nM	
COC(=O)c1cc2c(cn1)[nH]c1ccccc12 [BETA-CCM]	5 nM	
COC(=O)c1cc2c3ccccc3n(C)c2cn1	> 50000 nM	
CCOC(=O)c1cc2c(cn1)sc1ccccc12	980 nM	
O=[N+]([O-])c1cc2c3ccccc3nc-2c[nH]1	125 nM	
CCOC(=O)c1cc2c(cn1)[nH]c1ccccc12		Convulsion (Mus musculus [2]): 33%; Convulsion (Mus musculus [3]): 30%; Convulsion (Mus musculus [4]): 96%
S=C=Nc1cc2c3ccccc3nc-2c[nH]1	8 nM	
COc1cc2c(cn1)[nH]c1ccccc12	124 nM	
Clc1cc2c(cn1)[nH]c1ccccc12	45 nM	
Oc1cc2c3ccccc3nc-2c[nH]1	4000 nM	
c1ccc2c(c1)[nH]c1c2ccc2[nH]c3ccccc3c21	1920 nM	
CCOc1cc2c(cn1)[nH]c1ccccc12	24 nM	Convulsion (Mus musculus [2]): 84%; Convulsion (Mus musculus [5]): 50%; Convulsion (Mus musculus [6]): 60%; Convulsion (Mus musculus [7]): 100%; Convulsion (Mus musculus [8]): 40%; Convulsion (Mus musculus [9]): 30%
c1ccc2c(c1)[nH]c1cnccc12 [NORHARMANE]	1620 nM	
Cn1c2ccccc2c2c3[nH]c4ccccc4c3ncc21	1160 nM	
c1ccc(CNc2cc3c(cn2)[nH]c2ccccc23)cc1		IC30 (Rattus norvegicus): 1280 nM
COC(=O)c1cc2ccccc2cn1	13200 nM	
